This is a sample that favours compounds with a hit; in the whole collection about 3.7% have one here.
hERG rescue – compounds protecting human hERG from proarrhythmic drug block. Q12809. CHO-hERG, FluxOR thallium flux, dofetilide IC70 present. 0.51% of 310,000 active. AID 1511. activation (rescue from dofetilide block), less the hit threshold, % at 10 µM;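 active = activation above the mean of controls blocked by dofetilide plus 5 SD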;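 note: thallium influx through hERG after potassium depolarization seen as dye fluorescence rise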
Kir21 block – Kir2.1 (mouse) channel inhibition; HEK293-Kir2.1, FluxOR thallium flux fluorescence; hits give low values; B-score at 10 µM; 0.85% of 310,000 active; P35561;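 active = fluorescence ratio B-score at or below minus 3 SD of library scores, with starting-brightness B-score within 2 SD, cut at about -4.2 in these data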;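 note: channel flux triggered by added potassium and thallium sulfate stimulus; B-score of peak minus minimum fluorescence over baseline after thallium stimulus; more negative B-score means stronger Kir2.1 block with less thallium influx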
KCNK3 inh – human KCNK3 channel inhibition, primary screen. O14649. CHO-KCNK3 thallium flux, FluxOR fluorescence; hits give low values. B-score at 10 µM. 0.84% of 340,000 active. AID 602410;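 active = B-score under library mean minus 4 SD, starting fluorescence ratio at most library mean plus 5 SD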;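 note: more negative B-score means stronger inhibition of thallium flux through KCNK3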
KCNQ1 inh – inhibitors of human KCNQ1 potassium channel; 1.3% of 310,000 active; B-score at 10 µM; AID 2642; CHO-K1 KCNQ1, FluxOR thallium flux fluorescence; hits give high values;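 active = compounds whose thallium flux B-score, printed positive for inhibition, exceeds three library SD while starting fluorescence stays within three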;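 note: channel opened by potassium depolarization with thallium stimulus after 20 min compound exposure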
Target sequence (P51787 whole entry, looked up): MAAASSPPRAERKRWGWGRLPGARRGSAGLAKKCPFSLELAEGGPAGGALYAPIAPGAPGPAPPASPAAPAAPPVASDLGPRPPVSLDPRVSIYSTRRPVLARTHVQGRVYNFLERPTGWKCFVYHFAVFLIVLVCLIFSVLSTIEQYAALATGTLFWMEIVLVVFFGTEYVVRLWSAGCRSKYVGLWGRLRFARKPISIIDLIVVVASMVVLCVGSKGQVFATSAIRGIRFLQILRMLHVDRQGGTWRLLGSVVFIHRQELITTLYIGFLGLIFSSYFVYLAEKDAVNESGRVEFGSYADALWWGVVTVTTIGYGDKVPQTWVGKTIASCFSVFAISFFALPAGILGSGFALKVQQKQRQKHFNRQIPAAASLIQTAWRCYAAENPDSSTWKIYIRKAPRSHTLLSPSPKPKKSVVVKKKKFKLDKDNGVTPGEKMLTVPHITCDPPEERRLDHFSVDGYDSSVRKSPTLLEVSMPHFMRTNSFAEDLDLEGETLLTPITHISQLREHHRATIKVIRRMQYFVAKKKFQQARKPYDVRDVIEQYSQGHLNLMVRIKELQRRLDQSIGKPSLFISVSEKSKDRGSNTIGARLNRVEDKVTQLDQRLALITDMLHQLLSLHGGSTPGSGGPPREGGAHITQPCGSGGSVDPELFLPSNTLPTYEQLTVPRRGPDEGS
KCNQ1 act – potentiates or activates the human KCNQ1 potassium channel; CHO-K1 KCNQ1, thallium flux FluxOR fluorescence; hits give high values; P51787; B-score at 10 µM; 0.35% of 310,000 active;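 active = fluorescence ratio B-score, a plate-corrected score, at least three library SD, with initial intensity B-score within 5 SD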
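Test system: CHO-K1 cells stably expressing KCNQ1 / Medium: assay buffer / Also added: depolarizing K+/Tl+ stimulus, K2SO4 and Tl2SO4 each 12.5 mM in 5x stock / Incubation: 90 min dye loading and 20 min compound exposure, both at room temperature / Signal: thallium influx via FluxOR fluorescence, kinetic imaging / Evaluation: B score of baseline-normalized fluorescence ratio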
KCNK9 inh – blocks the human KCNK9 two-pore domain potassium channel; Q9NPC2; HEK293 KCNK9, FluxOR thallium flux fluorescence; hits give low values; B-score at 10 µM; 1.2% of 310,000 active; AID 488922;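 active = ratio B-score over 3 SD below the library mean, with starting fluorescence within 5 SD of its mean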;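 note: negative B-score means less thallium flux so channel inhibition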
KCNK9 inh conf – confirmation of human KCNK9 potassium channel inhibitors. shares compounds with KCNK9 inh. HEK293 KCNK9 cells, FluxOR thallium flux fluorescence. inhibition, % at 10 µM. 43% of 4,900 active. AID 492992;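 active = thallium signal inhibited by more than 5 SD of the compound-free buffer control wells, on both duplicate plates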;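 note: 0% = assay buffer control wells without compound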
Kir21 sel – tests whether KCNK9 modulators also affect mouse Kir2.1. shares compounds with KCNK9 inh. Kir2.1 cells, FluxOR thallium flux fluorescence. inhibition, % at 10 µM. 4% of 4,900 active. AID 492993;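 active = thallium signal drop more than 5 SD beyond the mean of the no-compound control wells, seen in both duplicate plates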;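 note: signal is fluorescence rise after thallium addition divided by baseline fluorescence; plate controls were assay buffer only for no effect and full block by chlorpromazine control for full effect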
KCNK9 uninduced – second counter-screen for KCNK9 modulators: effect in non-induced cells; shares compounds with KCNK9 inh; non-induced KCNK9-HEK293, FluxOR thallium flux; inhibition, % at 10 µM; 40% of 4,900 active; AID 492997;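 active = thallium signal drop beyond 5 SD of the untreated control mean, on both duplicate plates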;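 note: plate controls were buffer only IC0 wells for no effect and SID17386958 at its maximal inhibitory level for full effect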
* marks the source's active call; other numbers are inactive results; i = inactive; nt = no result given.

SMILES	hERG rescue	Kir21 block	KCNK3 inh	KCNQ1 inh	KCNQ1 act	KCNK9 inh	KCNK9 inh conf	Kir21 sel	KCNK9 uninduced
COc1ccc(Cn2nc(C)n(N(C)c3ncc(C(F)(F)F)cc3Cl)c2=O)cc1	-5	-0.52	i	i	i	i	i	i	i
CC1Cc2ccccc2N1S(=O)(=O)c1cccc(C(=O)NCc2ccccn2)c1 (centres undefined)	nt	nt	i	nt	nt	nt	nt	nt	nt
O=C(c1ccco1)N1CCCC(N2CCN(c3cccc(C(F)(F)F)c3)CC2)C1 (centres undefined)	-18	0.66	i	i	i	i	i	i	i
COc1ccc(-n2cc(CNCCc3nc(C)cc(C)n3)c(-c3ccccc3Cl)n2)cc1	-13	-1.3	i	i	i	i	nt	nt	nt
CC1=C(C(=O)OC(C)C)C(c2cccc(F)c2)N2C(=O)C(C)SC2=N1 (centres undefined)	-14	-0.61	i	i	i	-13*	56%*	i	54%*
COc1ccc(-c2nnc(SCc3cc(C)cc(C)c3)o2)cc1	-10	0.14	i	i	i	i	i	i	i
COc1ccc(NS(=O)(=O)c2cc(NC(=O)CCSc3ccccc3)ccc2OC)cc1	1	0.11	i	i	i	i	i	i	i
CC(=O)Nc1ccc(S(=O)(=O)N[C@@H](C)C(=O)OCC(=O)Nc2ccc3c(c2)OCCO3)cc1	nt	nt	i	nt	nt	nt	nt	nt	nt
CCN(CC)C(=O)CSc1nc(C)cc(C)c1C#N	-17	-0.09	i	i	i	i	nt	nt	nt
O=C(O)CCS(=O)(=O)c1nc(-c2cccs2)cc(C(F)(F)F)n1	-9	-1.2	i	i	i	i	nt	nt	nt
COc1ccc(C(=O)C(OC(=O)c2ccccc2)c2ccccc2)cc1 (centres undefined)	-6	-0.67	i	i	i	-14*	53%*	i	30%*
O=C(CCC(=O)Nc1ccccc1)N/N=C/c1ccc2c(c1)OCO2	-8	1.6	i	i	i	i	nt	nt	nt
COc1ccc(C(C)(C)C)cc1NC(=O)CSc1ncn[nH]1	nt	nt	i	nt	nt	nt	nt	nt	nt
COCCNC(=O)c1onc(CSc2cc(C)cc(C)c2)c1C(=O)O	-7	-0.81	i	i	i	i	nt	nt	nt
O=S(=O)(Nc1cccnc1Cl)c1ccc(-c2ccccc2)cc1	-8	-1.2	i	i	i	i	nt	nt	nt
COC(=O)CN1C(c2cccc(Cl)c2)=Nc2ccc(Cl)cc2C1c1ccccc1 (centres undefined)	-6	-0.21	i	i	i	-16*	58%*	i	47%*
O=C(O)Cn1nnc(-c2ccc(OCc3ccccc3Cl)cc2)n1	-3	0.26	i	i	i	i	nt	nt	nt
Cc1nonc1OCC(C)(COc1nonc1C)NC(=O)c1ccc(Cl)cc1	-10	0.01	i	i	i	-9.1*	46%*	i	36%*
COc1ccc([N+](=O)[O-])cc1NC(=O)C(C)N(C)Cc1ccc(Br)cc1 (centres undefined)	-12	-2.5	i	i	i	-8.6*	31%*	i	38%*
CC(C)Oc1cccc(C(=O)C2CCCN(C(=O)c3ccc4c(c3)OCO4)C2)c1 (centres undefined)	-7	-3.3	i	i	i	i	i	i	i
COc1ccccc1N1CCN(S(=O)(=O)c2ccc(NC(C)=O)cc2)CC1	-8	-0.44	i	i	i	i	nt	nt	nt
Cc1cccc(N2CCN(C(=O)CCC(=O)N3CC(C)Oc4ccc(C)cc43)CC2C)c1 (centres undefined)	-13	0.83	i	i	i	i	i	i	i
COc1ccc(-c2csc(Nc3ncccc3C)n2)cc1	-9	0.2	i	i	i	i	i	i	i
Cc1cccn2c(CN3CCCC(c4ccccc4)C3)c(C(=O)N3CCOCC3)nc12 (centres undefined)	-14	0.03	i	i	i	i	nt	nt	nt
CCOc1ccc(C(=O)NC(C(=O)NCC(c2cccs2)N(C)C)C(C)C)cc1 (centres undefined)	nt	nt	i	nt	nt	nt	nt	nt	nt
SMILES	hERG rescue	Kir21 block	KCNK3 inh	KCNQ1 inh	KCNQ1 act	KCNK9 inh	KCNK9 inh conf	Kir21 sel	KCNK9 uninduced
CN(Cc1ccccc1Cl)C(=O)CNC(=O)C12CC3CC(CC(C3)C1)C2	nt	nt	i	nt	nt	nt	nt	nt	nt
COc1nc(SC)nc(Cl)c1Cc1ccc(OC(C)C)cc1	-7	-0.22	i	i	i	i	i	i	26%*
O=C(Nc1ccccc1Cl)c1cccc(COc2cc(Cl)ccc2Cl)c1	-4	-0.54	i	i	i	-11*	30%*	i	i
CNC(=S)N/N=C/c1c(C(=O)OC)cnn1-c1ccc(F)cc1F	-3	0.44	i	i	i	i	nt	nt	nt
COc1ccccc1NS(=O)(=O)c1cc(NC(=O)C2CCC2)ccc1N1CCCCC1	-10	0.6	i	i	i	-8.5*	34%*	i	26%*
C=C1CCN([C@H](C(=O)OCc2cccc(C)c2)C(C)C)S(=O)(=O)c2ccccc21	-12	-1.2	i	i	i	-9*	46%*	i	i
c1ccc(C2CC(c3cccs3)=NN2c2ccccc2)cc1 (centres undefined)	-14	0.22	i	i	i	-8.7*	48%*	i	i
O=[N+]([O-])c1ccc(N/N=C\c2ccccc2OCc2ccccc2)cc1	-5	0	i	i	i	i	nt	nt	nt
COc1ccc(C2CC(c3cccs3)=NN2c2ccc(C=O)cc2)cc1 (centres undefined)	-9	-5.4	nt	i	i	i	nt	nt	nt
Cn1c(-c2ccc(C=O)s2)nc2c3ccccc3c3ccccc3c21	-5	-1.6	i	7*	i	-10*	33%*	i	72%*
O=C1CCC(/C=C/c2ccccc2)=NN1Cc1ccc(F)cc1	-10	2.3	i	i	i	i	i	i	i
COc1cccc(CN2CC(C(=O)N3CCOCC3)CCC2=O)c1 (centres undefined)	-7	-0.08	i	i	i	i	nt	nt	nt
CCC1Nc2ncnc(N3CCCCC3)c2N(Cc2ccc(Br)cc2)C1=O (centres undefined)	-16	-2.6	i	i	i	-11*	58%*	i	30%*
CCCCCCCCCCCC(=O)NC(C(=O)O)C(O)c1ccccc1 (centres undefined)	-5	-0.05	i	i	i	i	nt	nt	nt
Cc1ccc2nc(NCCO)nc(-c3ccccc3)c2c1	-13	-1.1	i	i	i	i	nt	nt	nt
